Screening results (PubChem)
Rows were chosen to be rich in hits. Some 3% of all compounds tested hit in one or more screens of this group.
SENP8 block-1: inhibitors of human SENP8 protease. Q96LD8. recombinant SENP8, Nedd8 substrate fluorescence. inhibition, % at 20 µM. 360,000 compounds, 0.64% hits; in the data active = inhibition mostly above about 40%, no sharp cut-off; inactive = mostly below about 27%
Target sequence (Q96LD8 whole entry, looked up): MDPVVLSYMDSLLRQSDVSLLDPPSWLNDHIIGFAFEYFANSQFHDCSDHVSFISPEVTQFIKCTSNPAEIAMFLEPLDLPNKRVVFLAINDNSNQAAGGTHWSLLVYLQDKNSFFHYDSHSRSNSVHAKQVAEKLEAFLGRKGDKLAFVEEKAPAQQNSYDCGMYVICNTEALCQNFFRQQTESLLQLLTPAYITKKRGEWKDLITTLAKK
Apaf-1 inh: blocks human Apaf-1 apoptosome activity; O14727; reconstituted apoptosome caspase-3 activity, DEVD-Rh110 fluorescence; inhibition, % at 20 µM; 330,000 compounds, 0.71% hits; active = inhibition of at least 40% at 20 µM;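 note: plate controls were DMSO wells for no effect and DEVD-CHO caspase inhibitor wells for full effect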
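Material: cell-free apoptosome with Apaf-1, procaspase-3 and caspase-9; Buffer or medium: Hepes pH 7.5 with detergent and BSA; Reagent: cytochrome c trigger plus (Z-DEVD)2-Rh110 caspase-3 substrate; Times: compound with Apaf-1, dATP, procaspase-3 30 min, then 50 min reaction, room temperature; Technique: Rh110 fluorescence intensity.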
UBC13 polyUb: inhibitors of human UBC13 polyubiquitin chain formation; P61088; AID 485273; TR-FRET; inhibition, % at 20 µM; 330,000 compounds, 0.47% hits; in the data active = inhibition above about 45%, passing the limit was not always enough
Target sequence (P61088 whole entry, looked up): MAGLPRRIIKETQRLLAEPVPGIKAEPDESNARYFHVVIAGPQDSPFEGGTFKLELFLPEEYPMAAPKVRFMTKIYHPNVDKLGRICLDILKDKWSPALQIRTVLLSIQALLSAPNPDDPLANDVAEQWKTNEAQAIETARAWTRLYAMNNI
SENP7 inh: inhibitors of human SENP7 protease. Q9BQF6. 330,000 compounds, 1.5% hits. recombinant SENP7, Z-RLRGG-aminoluciferin luminescence, 40 min. AID 434973. inhibition, % at 5 µM;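 active = inhibition above about 50% at the single test dose, limit read from the data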;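 note: plate controls were DMSO with enzyme for no effect and no enzyme buffer wells for full effect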
SENP6 inh: SENP6 protease inhibition; Q9GZR1; Recombinant SENP6 catalytic domain, aminoluciferin luminescence; inhibition, % at 10 µM; 330,000 compounds, 1.8% hits;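 active = inhibition above about 50% at the single tested dose, limit read from the data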;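 note: plate controls were DMSO wells with enzyme for no effect and DMSO wells lacking enzyme for full effect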
SENP8 block-2: inhibitors of human SENP8 protease. 330,000 compounds, 1.2% hits. purified SENP8, Z-RLRGG-aminoluciferin cleavage, luminescence. Q96LD8. inhibition, % at 10 µM; in the data active = inhibition above about 50%
SENP8 confirm: confirmation of human SENP8 protease inhibitors. shares compounds with SENP7 inh. Recombinant SENP8, Z-RLRGG-aminoluciferin luminescence, 60 min. inhibition, % at 12.5 µM. 6,200 compounds, 40% hits;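 active = mean inhibition across replicates above about 50%, limit read from the data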
SENP6 confirm: human SENP6 inhibition, confirmed. shares compounds with SENP7 inh. recombinant SENP6, Z-RLRGG-aminoluciferin luminescence. inhibition, % at 12.5 µM. 6,200 compounds, 58% hits. AID 488915
SENP7 conf: human SENP7 inhibition, confirmed; shares compounds with SENP7 inh; recombinant SENP7, Z-RLRGG-aminoluciferin luminescence, 40 min; inhibition, % at 12.5 µM; 6,200 compounds, 69% hits; AID 488917
Casp3 SENP sel: caspase-3 inhibition (SENP selectivity assay); shares compounds with SENP7 inh; purified caspase-3, Z-DEVD-aminoluciferin luminescence, 60 min; inhibition, % at 12.5 µM; 6,200 compounds, 60% hits; AID 488918;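 active = mean inhibition above about 50%, limit read from the data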;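 note: plate controls were enzyme with DMSO for no effect and wells without caspase-3 for full effect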
Target sequence (P42574 28-227 limits assumed): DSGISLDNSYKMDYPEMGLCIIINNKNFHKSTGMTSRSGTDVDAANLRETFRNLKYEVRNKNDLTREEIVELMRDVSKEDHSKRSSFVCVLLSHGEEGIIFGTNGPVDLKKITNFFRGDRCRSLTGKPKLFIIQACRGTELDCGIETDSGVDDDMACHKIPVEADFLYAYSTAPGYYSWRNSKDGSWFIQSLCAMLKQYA
SENP luc ctr: interferes with luciferase luminescence in SENP counter-screen. shares compounds with SENP7 inh. Pre-incubated SENP8/Z-RLRGG-aminoluciferin, luciferase luminescence interference. inhibition, % at 12.5 µM. 6,200 compounds, 39% hits. AID 488919;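 active = mean inhibition above about 50% when retested at one dose, limit read from the data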;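 note: plate controls were DMSO wells with completed reaction for no effect and substrate without enzyme for full effect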
An asterisk follows results filed as active; i = inactive; . = not tested or not shown.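 Rule for the calls, unless noted: active = mean inhibition above about 50% in the one-dose retest (limit read from the data); inactive = the rest.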

SMILES | SENP8 block-1 | Apaf-1 inh | UBC13 polyUb | SENP7 inh | SENP6 inh | SENP8 block-2 | SENP8 confirm | SENP6 confirm | SENP7 conf | Casp3 SENP sel | SENP luc ctr
CCO/C=C1/C(=O)N(Cc2ccccc2)C(=O)c2ccccc21 | -408 | 62* | -19 | 81* | 94* | 90* | 82* | 97* | 86* | 98* | 7
O=C(Nc1ccc2[nH]c(=S)sc2c1)c1ccccc1 | -14 | 4 | -21 | 52* | 34 | 42 | 66* | 67* | 88* | 83* | 74*
Cc1ccc2c(c1)S(=O)(=O)N(C)C(c1ccccc1)=C2 | -1 | . | . | . | . | . | . | . | . | . | .
COc1ccc(-c2nsc3c(N4CCCCC4)ncnc23)cc1 | -257 | 10 | 20 | 95* | 67* | 92* | 0 | 5 | 0 | 2 | 16
C[C@@H]1CN([C@@H](C)CO)C(=O)c2cc(NS(=O)(=O)c3ccc(F)cc3)ccc2O[C@@H](C)CCCCO[C@H]1CN(C)C(=O)NC1CCCCC1 | 10 | . | . | . | . | . | . | . | . | . | .
CCOc1cc(/C=C2\C(=O)N(c3ccc(C(N)=O)cc3)N=C2C)ccc1OC(=O)c1cccs1 | 66* | 93* | -51 | 68* | 63* | 14 | 18 | 33 | 3 | 3 | 5
O=C(Nc1scc(-c2ccc(Br)cc2)c1C(=O)O)c1ccccc1F | -36 | -3 | -1 | 13 | 88* | 87* | 87* | 86* | 68* | 77* | 33
Cc1cn([C@H]2C[C@H](O)[C@@H](CCC(=O)NCCc3cccs3)O2)c(=O)[nH]c1=O | 26 | . | . | . | . | . | . | . | . | . | .
COc1ccccc1N1C(=O)C(Cl)=C(Nc2ccccc2O)C1=O | 30 | . | . | . | . | . | . | . | . | . | .
COc1ccc2[nH]c3c(NCCCOC(C)C)ncnc3c2c1 | -267 | 6 | 21 | 96* | 93* | 90* | 90* | 93* | 101* | 96* | 93*
CC(=O)c1sc(NC(=O)c2ccc(C)c(C)c2)nc1C | -11 | -12 | 1 | 33 | -14 | -11 | . | . | . | . | .
O=C1/C(=C\c2cccs2)Sc2ccc3ccccc3c21 | 10 | -8 | -93 | 98* | 92* | 88* | 9 | 50* | 80* | 78* | 2
O=C(O)c1cc(/C=C/c2ccc(N3CCOCC3)c([N+](=O)[O-])c2)nc2ccccc12 | -104 | 4 | -38 | 63* | 77* | 53* | 73* | 68* | 91* | 81* | 71*
COC(=O)C1=CN(c2ccc(C(C)(C)C)cc2)C(N)=C(C#N)C1c1cccc([N+](=O)[O-])c1 (stereo not given) | -7 | . | . | . | . | . | . | . | . | . | .
Cc1cc(NC(=O)CSc2ccc(-c3nc4cc(C)c(C)cc4[nH]3)cn2)no1 | -301 | 8 | -22 | 51* | 6 | 0 | -4 | 0 | 8 | 6 | 5
CC(=O)c1coc2c1cc(O)c1ccccc12 | 16 | 10 | -4 | 11 | 3 | -8 | . | . | . | . | .
COc1cccc(-c2cnc(C(O)c3ccc(C)cc3C)[nH]2)c1 (stereo not given) | -2 | . | . | . | . | . | . | . | . | . | .
O=C(OCc1csc(-c2ccccc2)n1)C1=NN(c2ccccc2)C(=O)CC1 | -2 | 10 | 9 | 5 | -2 | 2 | . | . | . | . | .
COc1ccccc1C(=O)Nc1nnc(SCC(=O)NCc2ccco2)s1 | -85 | -2 | -2 | 28 | 19 | 15 | . | . | . | . | .
CNC(=O)c1ccc(-c2sc3nc(N4CCOCC4)c4c(c3c2N)CC(C)(C)OC4)o1 | i | 8 | -6 | 12 | 10 | -5 | . | . | . | . | .
O=C(NC(=S)Nc1nc2ccc(F)cc2s1)c1ccco1 | 12 | -4 | 15 | 62* | 69* | 12 | 13 | 13 | 10 | 4 | 2
Cc1cc(C)nc(N/N=C/c2cccc([N+](=O)[O-])c2)n1 | 20 | -14 | 5 | 0 | -8 | 5 | . | . | . | . | .
CN1C2C=CC(=O)C1C1C(=O)N(c3ccccc3)C(=O)C12 (stereo not given) | 8 | . | . | . | . | . | . | . | . | . | .
Cc1cc(NCc2ccccn2)ccc1Br | 11 | -4 | 2 | 53* | 47 | 39 | 43 | 40 | 69* | 39 | 52*
Nc1ccc(N=Nc2ccc(O)cc2)c(N)n1 | -22 | . | . | . | . | . | . | . | . | . | .
SMILES | SENP8 block-1 | Apaf-1 inh | UBC13 polyUb | SENP7 inh | SENP6 inh | SENP8 block-2 | SENP8 confirm | SENP6 confirm | SENP7 conf | Casp3 SENP sel | SENP luc ctr
Cc1nc(NC(=O)c2cc3c(s2)CCCCC3)sc1C(=O)N(C)C | -127 | -4 | 7 | 14 | 2 | 0 | . | . | . | . | .
COc1ccc(C(=O)NC2CCN(C(=S)NCc3ccco3)CC2)cc1 | 13 | -1 | 0 | 60* | -11 | -3 | -1 | 4 | 11 | 6 | 1
COc1cc2ccc(C=O)cc2cc1OC | -135 | . | . | . | . | . | . | . | . | . | .
CCOC(=O)[C@]12CCCC=C1N(CCC1=CCCCC1)C(=O)[C@H](CC(=O)NCc1ccc(OC)c(OC)c1)C2 | 17 | . | . | . | . | . | . | . | . | . | .
O=C(Nc1c(-c2ccc(Cl)cc2)[nH][nH]c1=O)c1ccccc1Cl | 18 | . | . | . | . | . | . | . | . | . | .
Cc1ccccc1Nc1nnc(SCC2CCCCO2)s1 (stereo not given) | 8 | 6 | 4 | 87* | 90* | 77* | 81* | 82* | 97* | 88* | 77*
O=[N+]([O-])c1ccccc1C(=Nc1ccccc1)c1c(O)cc(O)cc1O | 28 | . | . | . | . | . | . | . | . | . | .
CC(C)CC(=O)N1CC=CC[C@@H](c2ccc(Cl)cc2)N(Cc2ccc(Cl)cc2)C(=O)[C@@H]1Cc1ccccc1 | 16 | . | . | . | . | . | . | . | . | . | .
C=C(C)c1sc(-c2ccc(Cl)cc2)nc1C | -255 | 9 | 6 | 39 | 70* | 50 | -7 | 41 | 85* | 33 | 4
Brc1ccccc1/C=N/Nc1ccccn1 | 3 | -8 | 5 | 86* | -27 | 35 | -6 | 3 | 10 | 10 | -3
O=C(C#Cc1ccccc1)Nc1cccc(F)c1 | 19 | 20 | -6 | 84* | 81* | 71* | 85* | 83* | 93* | 67* | 75*
CC(C)C[C@H]1CN([C@@H](Cc2ccccc2)CN2CCC[C@@H]2CN2C(=O)C(=O)NC[C@@H]2Cc2ccccc2)C(=O)C(=O)N1CC1CCCCC1 | 12 | . | . | . | . | . | . | . | . | . | .
CCOc1ccc2nc(NC(=O)c3ccco3)sc2c1 | -238 | 2 | -3 | 97* | 97* | 92* | 93* | 98* | 102* | 96* | 83*
